# Measurements taken from ChEMBL document CHEMBL4219143, “Synthesis, structure-activity relationships and preliminary mechanism study of N-benzylideneaniline derivatives as potential TLR2 inhibitors” (Bioorg Med Chem, 2018).
# Active and inactive are the calls of the source. No cut-off for these calls is given here.
# Columns and labels:
# [1] = molecular target: Toll-like receptor 2 (Homo sapiens) (UniProt O60603); test: Antagonist activity at human TLR2 expressed in HEK-blue cells assessed as inhibition of Pam3CSK4-induced NF-kappaB activation-mediated SEAP production at 25 uM after 24 hrs by Quanti-blue-based assay; format: cell-based
# Outline: (§1)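 HEK-Blue hTLR2 cells in DMEM with 10% serum and antibiotics, plated at 4 × 10⁴ cells per well for 24 h. Medium then replaced with compound plus agonist for 24 h at 37 °C. Agonists (final): Pam₃CSK₄ 10 ng/ml (TLR1/2), Pam₂CSK₄ 10 ng/ml (TLR2/6), Poly I:C 10 µg/ml (TLR3). Supernatant mixed 1:1 with Quanti-Blue; SEAP read at OD 620 nm after 15–30 min.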
# [2] = molecular target: Toll-like receptor 2 (Homo sapiens) (UniProt O60603); test: Antagonist activity at human TLR2 expressed in HEK-blue cells assessed as inhibition of Pam3CSK4-induced NF-kappaB activation-mediated SEAP production at 50 uM after 24 hrs by Quanti-blue-based assay; format: cell-based; outline: as §1
# [3] = molecular target: T1, Toll-like receptor 1/2 (Homo sapiens) (UniProt O60603+Q15399); test: Antagonist activity at human TLR1/2 expressed in HEK-blue cells assessed as inhibition of Pam3CSK4-induced IL-8 mRNA expression at 100 uM preincubated for 1 hr followed by Pam3CSK4 induction measured after 1 hr by qRT-PCR method relative to control; format: cell-based
# TLR2/TLR6 (Homo sapiens) [4] = molecular target: T2, TLR2/TLR6 (Homo sapiens) (UniProt O60603+Q9Y2C9); test: Antagonist activity at human TLR2/6 expressed in HEK-blue cells assessed as inhibition of Pam2CSK4-induced IL-8 mRNA expression at 100 uM preincubated for 1 hr followed by Pam2CSK4 induction measured after 1 hr by qRT-PCR method relative to control; format: cell-based
# [5] = Cytotoxicity against HEK-Blue cells up to 100 uM after 24 hrs by MTT assay; format: cell-based; conditions: human
# Outline: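 HEK-TLR2 cells in DMEM with 10% FBS, plated at 4 × 10⁴ cells per well for 24 h. Compound plus Pam₃CSK₄ (final 10 ng/ml) added, then incubated 24 h. MTT (5 mg/ml in PBS) added for 3 h at 37 °C. Formazan dissolved in DMSO; absorbance read at 490 nm.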
# [6] = molecular target: T1, Toll-like receptor 1/2 (Homo sapiens); test: Antagonist activity at human TLR1/2 expressed in HEK-blue cells assessed as inhibition of Pam3CSK4-induced NF-kappaB activation-mediated SEAP production at 25 uM after 24 hrs by Quanti-blue-based assay; format: cell-based; outline: as §1
# TLR2/TLR6 (Homo sapiens) [7] = molecular target: T2, TLR2/TLR6 (Homo sapiens); test: Antagonist activity at human TLR2/6 expressed in HEK-blue cells assessed as inhibition of Pam2CSK4-induced NF-kappaB activation-mediated SEAP production at 25 uM after 24 hrs by Quanti-blue-based assay; format: cell-based; outline: as §1
# [8] = molecular target: Toll-like receptor 3 (Homo sapiens) (UniProt O15455); test: Antagonist activity at human TLR3 expressed in HEK-Blue assessed as inhibition of poly 1:C-induced NF-kappaB activation-mediated SEAP production at 25 uM after 24 hrs by Quanti-blue-based assay; outline: as §1
# [9] = molecular target: Toll-like receptor 2 (Mus musculus) (UniProt Q9QUN7); test: Antagonist activity at TLR2 in mouse Raw 264.7 cells assessed as decrease in Pam3CSK4-induced iNOS levels at 40 uM after 24 hrs relative to positive control; format: cell-based
# Outline: (§2)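 Raw 264.7 cells in RPMI 1640 with 10% serum and antibiotics, plated at 8 × 10⁴ cells per well for 24 h. Compound and TLR agonist (Pam₃CSK₄ for TLR1/2, Pam₂CSK₄ for TLR2/6) added, then incubated 24 h. Nitric oxide in supernatant detected with DAN (0.05 mg/ml in 0.62 M HCl), 15 min in the dark.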
# [10] = molecular target: Toll-like receptor 2 (Homo sapiens) (UniProt O60603); test: Antagonist activity at human TLR2 expressed in HEK-Blue cells assessed as inhibition of Pam3CSK4-induced TLR2 upregulation at 10 uM by Western blot analysis; format: cell-based
# Outline: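 HEK-Blue hTLR2 cells treated with compound and Pam₃CSK₄ at 400 ng/ml. Lysed in RIPA buffer with 1% PMSF; proteins run on SDS-PAGE and transferred to PVDF. Membranes blocked with 5% milk in TBST. Probed overnight at 4 °C with anti-TLR2 (1:250) and anti-GAPDH (1:2000), then HRP secondary (1:2500) 1 h at RT. Detected by ECL.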
# TLR2/TLR6 (Mus musculus) = TLR2/TLR6 (Mus musculus) (UniProt Q9QUN7+Q9EPW9); test: Antagonist activity at TLR2/TLR6 in mouse Raw 264.7 cells assessed as decrease in Pam2CSK4-induced iNOS levels at 40 uM after 24 hrs relative to positive control; format: cell-based; outline: as §2
# [11] = molecular target: Toll-like receptor 2 (Homo sapiens) (UniProt O60603); test: Antagonist activity at TLR2 in human PBMC assessed as inhibition of Pam3CSK4-induced TNFalpha signalling after 24 hrs by ELISA; format: cell-based
# Outline: (§3)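 Human PBMC seeded at 2.5 × 10⁵ cells per well in RPMI 1640 with 10% FBS and 1% penicillin/streptomycin. Cells treated with compound plus Pam₃CSK₄ 10 ng/ml for 24 h at 37 °C, 5% CO₂. Supernatants stored frozen at −80 °C. TNF-α measured by sandwich ELISA against recombinant human standards, each sample in triplicate.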
# [12] = molecular target: Toll-like receptor 2 (Homo sapiens) (UniProt O60603); test: Antagonist activity at TLR2 in human PBMC assessed as inhibition of Pam3CSK4-induced TNFalpha signalling at 10 uM after 24 hrs by ELISA relative to control; format: cell-based; outline: as §3
# Toll-like receptor 2 (Homo sapiens), sequence (O60603 whole entry): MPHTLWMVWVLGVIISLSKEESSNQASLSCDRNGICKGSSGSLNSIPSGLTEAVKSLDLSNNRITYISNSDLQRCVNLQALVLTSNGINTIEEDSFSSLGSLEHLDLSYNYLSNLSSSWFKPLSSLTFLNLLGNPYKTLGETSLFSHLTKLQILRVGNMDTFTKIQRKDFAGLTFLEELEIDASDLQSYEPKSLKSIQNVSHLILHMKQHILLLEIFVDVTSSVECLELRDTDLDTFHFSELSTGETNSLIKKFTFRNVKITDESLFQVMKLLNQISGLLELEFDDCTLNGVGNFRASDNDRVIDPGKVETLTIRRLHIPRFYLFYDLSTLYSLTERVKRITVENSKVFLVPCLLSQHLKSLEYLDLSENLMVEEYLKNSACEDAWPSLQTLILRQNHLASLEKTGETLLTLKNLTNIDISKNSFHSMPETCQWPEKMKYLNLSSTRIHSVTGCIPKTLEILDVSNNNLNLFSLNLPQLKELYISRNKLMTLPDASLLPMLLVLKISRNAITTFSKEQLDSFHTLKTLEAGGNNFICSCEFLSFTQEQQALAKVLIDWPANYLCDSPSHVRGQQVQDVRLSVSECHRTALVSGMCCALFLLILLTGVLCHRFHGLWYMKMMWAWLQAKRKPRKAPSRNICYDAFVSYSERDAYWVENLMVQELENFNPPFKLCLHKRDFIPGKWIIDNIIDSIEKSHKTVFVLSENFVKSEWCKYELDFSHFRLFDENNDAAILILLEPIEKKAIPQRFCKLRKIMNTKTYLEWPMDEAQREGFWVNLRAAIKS
# Toll-like receptor 2 (Mus musculus), sequence (Q9QUN7 whole entry): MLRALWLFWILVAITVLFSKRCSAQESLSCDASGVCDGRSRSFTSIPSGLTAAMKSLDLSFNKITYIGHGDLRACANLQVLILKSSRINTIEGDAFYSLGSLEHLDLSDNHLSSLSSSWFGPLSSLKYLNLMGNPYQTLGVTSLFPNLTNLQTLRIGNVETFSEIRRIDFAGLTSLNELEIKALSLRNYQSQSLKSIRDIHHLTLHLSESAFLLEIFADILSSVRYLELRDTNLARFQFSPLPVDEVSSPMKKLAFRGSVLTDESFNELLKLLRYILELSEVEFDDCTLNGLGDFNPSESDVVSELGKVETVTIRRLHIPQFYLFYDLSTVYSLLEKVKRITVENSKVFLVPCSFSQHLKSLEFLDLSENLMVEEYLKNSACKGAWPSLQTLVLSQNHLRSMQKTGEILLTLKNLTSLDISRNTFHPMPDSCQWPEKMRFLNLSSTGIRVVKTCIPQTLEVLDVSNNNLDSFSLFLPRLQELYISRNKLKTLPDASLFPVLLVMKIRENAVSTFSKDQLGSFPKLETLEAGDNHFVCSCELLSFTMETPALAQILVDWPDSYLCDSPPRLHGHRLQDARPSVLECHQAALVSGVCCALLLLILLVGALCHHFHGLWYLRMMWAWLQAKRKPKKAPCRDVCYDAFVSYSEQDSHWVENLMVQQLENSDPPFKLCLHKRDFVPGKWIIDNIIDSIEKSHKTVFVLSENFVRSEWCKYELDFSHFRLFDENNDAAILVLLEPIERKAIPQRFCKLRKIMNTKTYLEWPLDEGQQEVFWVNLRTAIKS
# Toll-like receptor 3 (Homo sapiens), sequence (O15455 whole entry): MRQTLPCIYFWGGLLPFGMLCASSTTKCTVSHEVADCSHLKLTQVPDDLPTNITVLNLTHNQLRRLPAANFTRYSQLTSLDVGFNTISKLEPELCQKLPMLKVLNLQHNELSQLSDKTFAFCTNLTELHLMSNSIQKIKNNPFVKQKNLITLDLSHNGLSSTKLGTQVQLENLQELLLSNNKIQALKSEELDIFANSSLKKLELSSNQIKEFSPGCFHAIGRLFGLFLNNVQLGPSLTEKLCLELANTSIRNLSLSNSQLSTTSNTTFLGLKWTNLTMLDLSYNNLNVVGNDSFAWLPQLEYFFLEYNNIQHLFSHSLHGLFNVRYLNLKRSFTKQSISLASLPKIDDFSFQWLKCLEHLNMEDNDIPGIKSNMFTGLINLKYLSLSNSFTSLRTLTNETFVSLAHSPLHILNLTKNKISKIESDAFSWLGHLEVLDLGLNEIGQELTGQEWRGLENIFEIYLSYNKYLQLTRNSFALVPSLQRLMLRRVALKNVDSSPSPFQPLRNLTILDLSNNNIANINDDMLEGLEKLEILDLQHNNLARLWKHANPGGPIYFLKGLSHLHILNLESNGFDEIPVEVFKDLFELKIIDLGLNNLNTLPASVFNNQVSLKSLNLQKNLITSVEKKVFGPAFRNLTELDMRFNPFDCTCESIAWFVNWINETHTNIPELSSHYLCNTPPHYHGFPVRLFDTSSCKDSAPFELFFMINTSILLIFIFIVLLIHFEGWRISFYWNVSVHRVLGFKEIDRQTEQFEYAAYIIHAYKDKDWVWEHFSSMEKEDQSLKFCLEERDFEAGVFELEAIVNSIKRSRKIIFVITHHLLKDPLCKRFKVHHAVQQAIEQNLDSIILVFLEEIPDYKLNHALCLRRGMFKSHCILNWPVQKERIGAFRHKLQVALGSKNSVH
inhibition [1],inhibition [2],Structure (SMILES),also measured
2.53%,0%,O=C(O)c1ccc(C(F)(F)F)cc1/N=C/c1c(O)ccc2ccccc12,–
0%,0%,Cc1cccc(/N=C/c2c(O)ccc3ccccc23)c1C(=O)O,–
5.07%,0.75%,FC(F)(F)c1ccc(/C=N/c2ccc(-c3ccccc3)cc2)cc1,–
5.63%,3.1%,C(=C\c1ccccc1)/C=N/c1ccc(-c2ccccc2)cc1,–
7.27%,0.28%,COc1cccc(/N=C/c2ccc(C(F)(F)F)cc2)c1,–
3.99%,15.1%,COc1ccc(/N=C/C=C/c2ccccc2)cc1,–
23.3%,75.3%,COc1cccc(/C=N/c2ccc(-c3ccccc3)cc2)c1O,–
0.74%,56.4%,COc1cccc(/C=N/c2ccc(O)cc2)c1,–
2.39%,0%,COc1cc(/C=N/c2ccc(-c3ccccc3)cc2)ccc1O,–
0%,0%,Cc1c(/N=C/c2c(O)ccc3ccccc23)cccc1C(=O)O,–
0%,0%,Cc1c(/N=C/c2ccc(C(F)(F)F)cc2)cccc1C(=O)O,–
0%,19.2%,COc1cccc(CNc2ccccc2C(=O)c2ccc(Cl)cc2)c1O,–
0%,0%,COc1cccc(/C=N/c2ccc(-c3ccccc3)cc2)c1,–
5%,9.05%,O=C(O)c1cccc(/N=C/c2cccc(O)c2O)c1,–
8.33%,35.2%,CCOc1cccc(/C=N/c2ccc(OC)cc2)c1O,–
3.66%,0%,COc1ccc(/N=C/c2c(O)ccc3ccccc23)cc1,–
5.43%,38%,CCOc1cccc(/C=N/c2cccc(C(=O)O)c2C)c1O,–
15%,21.2%,Cc1cccc(/N=C/c2cccc(O)c2O)c1C(=O)O,–
0%,0%,O=C(O)c1cccc(/N=C/c2c(O)ccc3ccccc23)c1,–
0.99%,1.61%,COc1cccc(/C=N/c2cccc(C(=O)O)c2C)c1,–
5.21%,1.97%,COc1ccc(/N=C/c2cccc3ccccc23)cc1,–
35.5%,70.7%,CCOc1cccc(/C=N/c2ccccc2C(=O)c2ccc(Cl)cc2)c1O,–
0%,23.7%,COc1cccc(/C=N/c2cccc(C(=O)O)c2)c1O,–
0%,0%,Oc1ccc(/N=C/c2c(O)ccc3ccccc23)cc1,–
0.33%,5.77%,O=C(O)c1ccc(C(F)(F)F)cc1/N=C\c1c[nH]c2ccccc12,–

inhibition [1],inhibition [2],Structure (SMILES),also measured
5.35%,1.41%,Oc1ccc2ccccc2c1/C=N/c1ccc(-c2ccccc2)cc1,–
1.86%,30%,COc1cccc(/C=N/c2ccccc2C(=O)c2ccccc2)c1O,–
2.39%,27.8%,CCOc1cccc(/C=N/c2cccc(C)c2C(=O)O)c1O,–
5.77%,75.7%,CCOc1cccc(/C=N/c2ccc(O)cc2)c1O,–
14.9%,91.1%,COc1cccc(/C=N/c2ccc(O)cc2)c1O,–
2.35%,3.8%,C(=N/c1ccc(-c2ccccc2)cc1)/c1c[nH]c2ccccc12,–
3.09%,22.9%,O=C(c1ccc(Cl)cc1)c1ccccc1/N=C/c1c(O)ccc2ccccc12,–
3.77%,45.6%,COc1ccc(/N=C/c2cccc(OC)c2O)cc1,–
0%,0%,C(=N\c1ccc(-c2ccccc2)cc1)/c1cccc2ccccc12,–
14.9%,51.8%,COc1cccc(/C=N/c2cccc(C(=O)O)c2C)c1O,inhibition [3]: > 50%; inhibition (TLR2/TLR6 (Homo sapiens) [4]): > 50%
1.74%,14.4%,Cc1c(/N=C/C=C/c2ccccc2)cccc1C(=O)O,–
27.5%,95.8%,Oc1ccc(/N=C/C=C/c2ccccc2)cc1,–
2.39%,2.58%,Cc1c(/N=C\c2c[nH]c3ccccc23)cccc1C(=O)O,–
0%,0%,COc1cc(/C=N/c2cc(N)cc(C(=O)O)c2)ccc1O,–
3.59%,49%,CCOc1cccc(/C=N/c2ccccc2C(=O)c2ccccc2)c1O,–
2.11%,0%,COc1ccc(/N=C\c2c[nH]c3ccccc23)cc1,–
6.93%,19.4%,CCOc1cccc(/C=N/c2cccc(C(=O)O)c2)c1O,–
66.8%,95.1%,COc1cccc(/C=N/c2ccccc2C(=O)c2ccc(Cl)cc2)c1O,Activity [5]: Non-Toxic; inhibition [6]: Active; inhibition (TLR2/TLR6 (Homo sapiens) [7]): Active; inhibition [8]: inactive; inhibition [9]: > 70%; inhibition [10]: 50%; inhibition (TLR2/TLR6 (Mus musculus)): > 70%; inhibition [11]: Dose-dependent effect; inhibition [12]: 90%
44%,98.8%,Oc1ccc(/N=C/c2cccc3ccccc23)cc1,–
0%,0%,COc1ccc(/N=C/c2ccc(O)c(OC)c2)cc1,–
0%,0%,COc1ccc(/N=C/c2cccc(OC)c2OC)cc1,–
2.72%,0%,O=C(c1ccccc1)c1ccccc1/N=C/c1c(O)ccc2ccccc12,–
17%,44.9%,COc1ccc(/N=C/c2cccc(O)c2O)cc1,–
7.51%,62.7%,COc1cc(/C=N/c2ccc(O)cc2)ccc1O,–
24.2%,64.1%,CCOc1cccc(/C=N/c2ccc(-c3ccccc3)cc2)c1O,–
